Test results reported in ChEMBL document CHEMBL5154735, “Interaction of A3 adenosine receptor ligands with the human multidrug transporter ABCG2” (Eur J Med Chem, 2022).

The compounds below were run against T1, ABCG2 (Homo sapiens, UniProt Q9UNQ0) (assay: Activation of human ABCG2-mediated ATPase activity preincubated for 2 mins followed by ATP addition at 100 nM and measured after 20 mins by colorimetric assay relative to control). Conditions: read-out: Activity.
T1 sequence (Q9UNQ0 whole entry): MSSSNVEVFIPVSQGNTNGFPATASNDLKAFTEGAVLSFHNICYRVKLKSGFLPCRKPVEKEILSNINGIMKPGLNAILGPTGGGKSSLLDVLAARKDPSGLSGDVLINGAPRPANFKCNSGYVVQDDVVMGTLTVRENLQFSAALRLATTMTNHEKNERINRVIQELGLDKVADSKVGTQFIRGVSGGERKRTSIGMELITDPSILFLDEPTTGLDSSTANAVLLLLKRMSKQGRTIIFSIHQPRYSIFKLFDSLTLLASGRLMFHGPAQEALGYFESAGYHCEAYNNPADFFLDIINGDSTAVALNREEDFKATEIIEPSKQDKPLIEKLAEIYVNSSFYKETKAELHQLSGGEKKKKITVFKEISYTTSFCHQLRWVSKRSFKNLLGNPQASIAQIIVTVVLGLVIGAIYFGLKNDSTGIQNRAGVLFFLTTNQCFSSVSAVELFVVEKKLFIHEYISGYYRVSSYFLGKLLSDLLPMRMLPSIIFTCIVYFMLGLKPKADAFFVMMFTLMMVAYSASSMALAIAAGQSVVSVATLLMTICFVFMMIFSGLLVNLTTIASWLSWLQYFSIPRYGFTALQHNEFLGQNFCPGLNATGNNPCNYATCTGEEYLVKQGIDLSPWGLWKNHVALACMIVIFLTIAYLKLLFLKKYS
Summary of the method: (§1)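 Total membrane vesicles from High-Five insect cells expressing human ABCG2 (hypotonic lysis, differential centrifugation), 10 μg protein/tube, in MES-Tris pH 6.8 buffer with KCl, MgCl2, NaN3, EGTA, ouabain, DTT. Compound in DMSO added ± sodium orthovanadate (0.3 mM), DMSO control. Preincubated 2 min at 37°C, then 5 mM ATP, 20 min. SDS stop, Pi measured colorimetrically. Three independent experiments in duplicate, mean ± SE.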

| Structure (SMILES) | activity at 20 min, 0.1 µM |
| --- | --- |
| CNc1nc(C#Cc2ccc(Cl)s2)nc2c1ncn2[C@H]1[C@H](O)[C@H](O)[C@@]2(C(=O)OCCCc3ccccc3)C[C@H]12 | 38.8% |
| Clc1cccc(CNC2=NC(C#Cc3ccc(Cl)s3)=NC3=NC=NC32)c1 (configuration not stated) | 40.5% |
| CCOC(=O)C12CC1[C@@H](n1cnc3c(NCCc4ccc(OC)c(O)c4)nc(C#Cc4ccc(Cl)s4)nc31)[C@H](O)[C@@H]2O (single isomer, unassigned) | 64.3% |
| CCOC(=O)C12C[C@@H]1[C@@H](n1ccc3c(NCCCc4ccccc4)nc(C#Cc4ccccc4)nc31)[C@H](O)[C@@H]2O (single isomer, unassigned) | 37.9% |
| CNc1nc(C#Cc2ccc(Cl)s2)nc2c1ncn2[C@@H]1C2CC2(C(=O)Oc2ccccc2)[C@@H](O)[C@H]1O (single isomer, unassigned) | 50.3% |
| CCOC(=O)C12CC1[C@@H](n1cnc3c(NCCc4ccc(O)c(OC)c4)nc(C#Cc4ccc(Cl)s4)nc31)[C@H](O)[C@@H]2O (single isomer, unassigned) | 59.3% |

Now from value to compound:

| activity at 20 min, 0.1 µM | Structure (SMILES) |
| --- | --- |
| 41% | CCOC(=O)C12CC1[C@@H](n1ccc3c(NC)nc(C#Cc4ccc(Cl)s4)nc31)[C@H](O)[C@@H]2O (single isomer, unassigned) |
| 45.5% | CCOC(=O)C12CC1[C@@H](n1ccc3c(NCCCc4ccccc4)nc(C#Cc4ccc(Cl)s4)nc31)[C@H](O)[C@@H]2O (single isomer, unassigned) |
| 33.9% | CCCOC(=O)C12CC1[C@@H](n1cnc3c(NC)nc(C#Cc4ccc(Cl)s4)nc31)[C@H](O)[C@@H]2O (single isomer, unassigned) |

Each compound was assayed against T1, ABCG2 (assay: Effect on human ABCG2 transporter preincubated for 2 mins followed by ATP addition assessed as basal ATPase activity at 100 nM and measured after 20 mins by colorimetric assay relative to control). Conditions: read-out: Activity.
Summary of the method: as §1

| Structure (SMILES) | activity at 20 min, 0.1 µM |
| --- | --- |
| CCOC(=O)C12CC1[C@@H](n1ccc3c(NCC4CC4)nc(C#Cc4ccccc4)nc31)[C@H](O)[C@@H]2O (single isomer, unassigned) | ≤ 30% |
| CNc1nc(C#Cc2ccc(Cl)s2)nc2c1ncn2[C@@H]1C2CC2(C(=O)OCCC2CCCCC2)[C@@H](O)[C@H]1O (single isomer, unassigned) | ≤ 30% |
| CCOC(=O)C12CC1[C@@H](n1ccc3c(NC)nc(I)nc31)[C@H](O)[C@@H]2O (single isomer, unassigned) | ≤ 30% |
| CNc1nc(C#Cc2ccc(Cl)s2)nc2c1ncn2[C@@H]1C2CC2(C(=O)OC(C)C)[C@@H](O)[C@H]1O (single isomer, unassigned) | ≤ 30% |
| CNc1nc(C#Cc2ccc(Cl)s2)nc2c1ncn2[C@@H]1O[C@H](C(=O)OC)[C@@H](O)[C@H]1O | ≤ 30% |
| CNc1nc(C#Cc2ccc(Cl)s2)nc2c1ncn2[C@H]1[C@H](O)[C@H](O)[C@@]2(C(=O)OCCc3ccccc3)C[C@H]12 | ≤ 30% |
| CCOC(=O)C12CC1[C@@H](n1ccc3c(NC4CC4)nc(C#Cc4ccccc4)nc31)[C@H](O)[C@@H]2O (single isomer, unassigned) | ≤ 30% |

Continued, values first:

| activity at 20 min, 0.1 µM | Structure (SMILES) |
| --- | --- |
| ≤ 30% | CCOC(=O)[C@]12C[C@@H]1[C@@H](n1cnc3c(NC)nc(C#Cc4ccc(F)s4)nc31)[C@H](O)[C@@H]2O |
| ≤ 30% | CCOC(=O)C12CC1[C@@H](n1cnc3c(NC)cc(C#Cc4ccc(Cl)s4)nc31)[C@H](O)[C@@H]2O (single isomer, unassigned) |
| ≤ 30% | CCOC(=O)C12CC1[C@@H](n1cnc3c(NC)nc(C#Cc4ccc(Cl)s4)cc31)[C@H](O)[C@@H]2O (single isomer, unassigned) |
| ≤ 30% | CNc1nc(C#Cc2ccc(Cl)s2)nc2c1ncn2[C@@H]1C2CC2(C(=O)OCCC(C)C)[C@@H](O)[C@H]1O (single isomer, unassigned) |
| ≤ 30% | CCOC(=O)C12CC1[C@@H](n1ccc3c(NC)nc(C#Cc4ccccc4)nc31)[C@H](O)[C@@H]2O (single isomer, unassigned) |
| ≤ 30% | CCCCOC(=O)C12CC1[C@@H](n1cnc3c(NC)nc(C#Cc4ccc(Cl)s4)nc31)[C@H](O)[C@@H]2O (single isomer, unassigned) |
